Rows were chosen to be rich in hits. Some 1.5% of all compounds tested hit in one or more screens of this group.
EP2 antag: blocks the human prostaglandin E2 receptor EP2; C6 glioma cells expressing human EP2, cAMP TR-FRET; cells stimulated with saturating PGE2; inhibition, % at 25 µM; P43116; actives 0.52% (n = 260,000);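 active = percent inhibition above 40 after rounding to a whole number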;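 also: rat C6 glioma host cells with rolipram phosphodiesterase inhibitor present; the protocol text gives 20 µM as final concentration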
Target sequence (P43116 whole entry, looked up): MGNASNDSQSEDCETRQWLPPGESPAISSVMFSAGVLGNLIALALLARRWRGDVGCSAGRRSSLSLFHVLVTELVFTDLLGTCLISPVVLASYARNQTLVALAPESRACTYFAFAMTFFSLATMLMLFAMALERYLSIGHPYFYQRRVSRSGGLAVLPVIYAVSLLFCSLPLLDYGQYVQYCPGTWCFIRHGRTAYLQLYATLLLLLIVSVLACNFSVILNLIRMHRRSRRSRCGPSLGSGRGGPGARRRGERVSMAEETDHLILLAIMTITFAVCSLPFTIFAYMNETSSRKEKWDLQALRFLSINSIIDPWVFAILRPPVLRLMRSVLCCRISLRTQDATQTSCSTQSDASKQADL
RBBP9 inh: human RBBP9 hydrolase inhibition. actives 0.2% (n = 220,000). AID 1515. recombinant RBBP9, FP-Rh probe fluorescence polarization. inhibition, % at 7.94 µM;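 active = inhibition above the campaign mean of all tested compounds plus 3 SD, cut at about 14% in these data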;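 also: plate controls were DMSO wells with RBBP9 for no effect and wells lacking RBBP9 protein for full effect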
Target sequence (O75884 whole entry, looked up): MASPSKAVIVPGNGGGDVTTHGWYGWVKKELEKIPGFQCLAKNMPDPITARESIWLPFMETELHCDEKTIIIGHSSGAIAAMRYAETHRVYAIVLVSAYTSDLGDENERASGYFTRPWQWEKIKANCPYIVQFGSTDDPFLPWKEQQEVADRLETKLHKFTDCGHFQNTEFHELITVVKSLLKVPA
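Test system – recombinant human RBBP9 · Input – RBBP9 2.5 µM in dispensing solution, pre-mixing · Medium – Tris buffer pH 8.0, NaCl, Pluronic · Schedule – preincubation 30 min plus labeling 45 min at 25 °C · Measured by – fluorescence polarization · Measure – % inhibition · Controls – DMSO and no-protein wells · Replicates – one well per compound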
ABCG2 inh: inhibitors of human ABCG2 transporter, ABCB1 counter-screen; Q9UNQ0; inhibition, % at 6.6 µM; AID 1325; IgMXP3 cells, JC-1 efflux, flow cytometry; actives 0.1% (n = 190,000);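 active = inhibition above 80%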;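 also: 0% = DMSO and 100% = nicardipine control wells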
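material = IgMXP3 (ABCG2) plus far-red-tagged CCRF-Adr (ABCB1) cells | amount = 3 million cells/mL, equal mix of both lines | also added = JC-1 transporter substrate | dosing = one concentration, 6.6 µM final | schedule = 10 min at 25 °C | measured by = flow cytometric JC-1 green MFI at 530 nm | read-out basis = percent efflux inhibition, scaled nicardipine 100% to DMSO 0%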
ABCB1 inh: human ABCB1 inhibition, ABCG2 as counter-screen; CCRF-Adr cells, JC-1 efflux, flow cytometry; inhibition, % at 6.6 µM; P08183; actives 0.067% (n = 190,000); in the data active = inhibition above about 40%;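 also: 0% = vehicle and 100% = reference inhibitor; higher value means more JC-1 retained so stronger ABCB1 efflux block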
EP2 mod: modulates human prostaglandin E2 receptor EP2 signaling | actives 0.83% (n = 260,000) | EP2-expressing cells, cAMP HTRF FRET, PGE2 co-stimulation | induction, % at 25 µM | P43116;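 active = compounds whose cAMP rise, as percent of the full-agonist control response, exceeds 60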;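 also: rat C6 glioma line stably carrying human EP2 under a CMV promoter; the protocol text gives 20 µM as final concentration; 100% = response of wells given 1 µM PGE2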
EP2 confirm: human EP2 receptor cAMP induction, negative in counter-screens. actives 47% (n = 1,300). AID 1080. shares compounds with EP2 mod. calls only at 20 µM (by protocol). C6 glioma EP2 cells, cAMP HTRF induction; plus low (about EC15) PGE2 agonist;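 active = cAMP induction above 50% in the main assay while under 30% in all four parallel counter assays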;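 also: rat C6 glioma cells stably expressing human EP2 receptor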
* = called active by the depositor; ! = a repeat was not active.

`NC(=O)CSc1nc(-c2ccccc2)c(-c2ccccc2)o1` gave EP2 antag 3, RBBP9 inh -5, ABCG2 inh 0, ABCB1 inh 0, EP2 mod 67* and EP2 confirm active.
`C=C1CCC2C(CC2(C)C)C(=C)CC/C1=N/O` (configuration not stated) gave EP2 antag 15, EP2 mod 55 and EP2 confirm inactive.
For CCc1ccc(C2C3=C(CCCC3=O)OC3=C2C(=O)CCC3)cc1 the results were EP2 antag 9, RBBP9 inh -10, ABCG2 inh 15, ABCB1 inh 5 and EP2 mod 21.
For Cc1ccc2[nH]c(=O)c(CN(Cc3ccccc3)Cc3nnnn3C3CCCC3)cc2c1 the results were EP2 antag 9, RBBP9 inh 0, ABCG2 inh 3, ABCB1 inh 7 and EP2 mod 57.
CC[C@H](Cn1nc(-c2cccs2)ccc1=O)NC(=O)Cc1nn(C)c(=O)c2ccccc12 was read as EP2 mod 16.
CCOC(=O)c1cc(C#N)c(SC)nc1-c1ccccc1 was read as EP2 antag 9, RBBP9 inh 6, ABCG2 inh 0, ABCB1 inh 0 and EP2 mod 23.
`C=C1CCC(=O)C(C)CCC2C1CC2(C)C` (configuration not stated) gave EP2 antag 11 and EP2 mod 10.
`COc1ccc2cc(CN(Cc3ccco3)C(=O)Nc3ccccc3F)c(=O)[nH]c2c1` gave EP2 antag 16 and EP2 mod 25.
COc1ccc(-n2c(SCC(=O)Nc3ccccc3)nnc2-c2cccnc2)cc1 was read as EP2 antag 10 and EP2 mod -7.
For NS(=O)(=O)c1ccc(NCc2cnc3ccccc3n2)cc1 the results were EP2 antag 10, EP2 mod 71* and EP2 confirm inactive.
For CC1=C(C(=O)OCc2ccccc2)C(c2ccc(Cl)cc2Cl)NC(=O)N1CCCCCC(=O)O (configuration not stated) the results were EP2 antag 7, RBBP9 inh -10, ABCG2 inh -1, ABCB1 inh 0, EP2 mod 66* and EP2 confirm inactive.
COc1cc(OC)c(OC)cc1/C=N/Nc1nc2ccccc2[nH]1 was read as EP2 antag 8, RBBP9 inh -2 and EP2 mod -47.
Screening CC(=O)[C@@]1(O)CC[C@H]2[C@@H]3C[C@H](C)C4=CC(=O)CC[C@]4(C)[C@H]3CC[C@@]21C returned EP2 antag 13, RBBP9 inh -5, ABCG2 inh 2, ABCB1 inh 0 and EP2 mod 27.
Screening O=C(Nc1sc2c(c1C(=O)O)CCCCC2)c1ccco1 returned EP2 antag 7, RBBP9 inh 2, ABCG2 inh 12, ABCB1 inh -1 and EP2 mod -4.
Screening COc1ccccc1NC(=O)Cn1nc(C)n2c(cc3ccsc32)c1=O returned EP2 mod -18.
`Cc1cccc2cc3c(N)c(C(=O)Nc4c[nH]c(=O)[nH]c4=O)sc3nc12` gave EP2 antag 30 and EP2 mod -23.
C/C(=N\N(Cc1ccccc1)c1ccccc1)c1ccncc1 was read as EP2 antag 17, RBBP9 inh -6, ABCG2 inh 5, ABCB1 inh 1, EP2 mod 75* and EP2 confirm active.
`CC(=O)CSc1nc(-c2cccs2)c(C#N)c(=O)[nH]1` gave EP2 antag 16, RBBP9 inh 4, ABCG2 inh 0, ABCB1 inh 0, EP2 mod 68* and EP2 confirm inactive.
For COc1ccc(/C=C/C(=O)NC(=S)Nc2ccc(S(=O)(=O)Nc3nc(C)cc(C)n3)cc2)cc1 the results were EP2 antag 26 and EP2 mod -119.
Screening COc1ccc(OC)c(-c2cnc(OC(C)(C)C)nc2OC(C)(C)C)c1 returned EP2 antag 8, RBBP9 inh -6, ABCG2 inh 7, ABCB1 inh 1, EP2 mod 70* and EP2 confirm inactive.
Screening N#CCSc1nc2c(c(C3CC=CCC3)c1C#N)CCC2 (configuration not stated) returned EP2 antag 5, RBBP9 inh -11, ABCG2 inh 3, ABCB1 inh 0, EP2 mod 78* and EP2 confirm active.
Screening CCOC(=O)c1c(NC(=O)c2ccc(Br)o2)sc(C)c1CC returned EP2 antag 5, RBBP9 inh -4, ABCG2 inh 17, ABCB1 inh 2, EP2 mod 74* and EP2 confirm active.
For COC(=O)c1nnn(-c2ccccc2)c1N the results were EP2 antag 5, RBBP9 inh -8, ABCG2 inh 2, ABCB1 inh 0 and EP2 mod -4.
`COCC(=O)Nc1sc2c(c1C(=O)OC)CCC(C)C2` (configuration not stated) gave EP2 antag 8, RBBP9 inh -4, ABCG2 inh -4, ABCB1 inh -4, EP2 mod 70*! and EP2 confirm inactive.
Screening Cc1sc(NC(=O)c2ccccc2F)c(CN2CCCCC2)c1C returned EP2 antag 17, RBBP9 inh -2, ABCG2 inh 21, ABCB1 inh 2, EP2 mod 84* and EP2 confirm inactive.
Screening O=C(COc1cccc2ccccc12)N1c2ccccc2CCc2ccccc21 returned EP2 antag 11, RBBP9 inh -15, ABCG2 inh 2, ABCB1 inh 1, EP2 mod 66* and EP2 confirm active.
`CCn1c(COc2ccc(Cl)cc2)nnc1SCC(=O)Nc1ccc(OC)cc1` gave EP2 antag 17 and EP2 mod -2.
Cc1ccc(-c2nn(-c3ccccc3)cc2CN(Cc2ccccc2)C(=O)c2ccco2)o1 was read as EP2 antag 9, RBBP9 inh -9, ABCG2 inh 5, ABCB1 inh 3, EP2 mod 80* and EP2 confirm active.
C=C(C)Cn1c(NN)nc2c1c(=O)n(C)c(=O)n2C was read as EP2 antag 19 and EP2 mod 6.
COc1ccc(Cn2nnnc2C(c2cc3ccc(C)cc3[nH]c2=O)N2CCCCCC2)cc1 (configuration not stated) was read as EP2 antag 15 and EP2 mod 51.
